For 21 compounds, viability, differential viability (reversal) and inhibition results are on record in PubChem BioAssay.

Active and inactive are the calls of the source. Unless noted, no stated cut-off is given here; in the data, active means inhibition above about 30%; inactive means the rest.

Assay [1] in a line: reduced viability of SK-BR-3 breast cancer cells – cell-based, 24 h, human, pilot screen (AID 572;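 active means viability at or below 10% of carrier control in both of two separate runs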;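 further: compound exposure lasted between 18 and 24 h rather than exactly 24 h; 100% = carrier-treated control wells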). Particulars: SK-BR-3 viability, CellTiter-Glo luminescence, at 10 µM, stronger effect = lower value. (In general: Cellular ATP, detected with luciferase, serves as a proxy for viable cell number.)
Assay [2] can be described thus: HUVEC growth inhibition – cell-based, human, primary screen (AID 575;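 active means viability at or below 30% in both replicate assays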;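 further: 100% = median of untreated cell wells with 0.1% DMSO on each plate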). The conditions noted are these: HUVEC proliferation, CellTiter-Glo luminescence, 72 h; at 10 µM; stronger effect = lower value. In outline: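 Test system – primary HUVEC, no more than 12 passages · Dosing – one dose, 10 µM final, 0.1% DMSO · Times – 72 h treatment at 37 °C · Measured by – ATP-based CellTiter-Glo luminescent read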

A short description of assay [3]: MRP1 drug-resistance reversers in H69AR cells – cell-based, doxorubicin co-treatment, pilot screen (AID 601;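 active means viability loss from added drug above about 55%, and viability with drug at most 40%, in both replicates, limit read from the data, passing the limit was not always enough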). Particulars: CellTiter-Glo, 72 h, at 10 µM; for differential viability (reversal): stronger effect = higher value.
Assay [4] is described as follows: yeast transport mutant growth inhibition pilot in 384-well plates, post-Golgi transport modulator project (AID 636; in the data active means inhibition above about 31%). Particulars: absorbance 615 nm, about 18 h, stronger effect = higher value.
Assay [5] can be described thus: growth suppression of yeast trafficking mutant, preliminary HTS, modulators of trafficking downstream of Golgi apparatus project, 1536-format plate, OD 615 nm (AID 637). Particulars: yeast transport mutant growth, absorbance 615 nm, 18 h; stronger effect = higher value.
Assay [6] is described as follows: H69AR cell proliferation blockers – human, duplicate replicates, primary screen (AID 580;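 active means viability at or under a set limit in both replicates, limit being median viability minus 3 SD, cut at about 48% in these data, passing the limit was not always enough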;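 further: 100% = mean luminescence of untreated wells and 0% = no signal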). The conditions noted are these: H69AR lung tumor cells viability, ATP luminescence, 72 h; at 10 µM; stronger effect = lower value.
Setting [7] is: H69AR cells + 2 uM doxorubicin, measured here: viability with 2 uM doxorubicin, stronger effect = lower value.
[8] abbreviates: H69AR cells, compound alone cytotoxicity.

For the compound `COc1cc2c(cc1NC(=O)CSc1nnc(Cc3cccs3)n1C)oc1ccccc12`, the viability – broadly, a read-out of living cells in per cent, often relative to untreated cells – is 74% (inactive) in assay [1], 54.4% (inactive) in assay [2], 59.9% in assay [3] (setting [7]) and 47.8% in assay [3] (setting [8]). For the same compound, the differential viability (reversal) in assay [3] (H69AR cells + 2 uM doxorubicin) is -12.1% (inactive). The inhibition – broadly, the change of the read-out against control, counted positive when it falls – was 11.5% (inactive) in assay [4] and 4.36% (inactive) in assay [5].
For `Cc1[nH]nc2c1C1(C(=O)N(Cc3ccc(Cl)cc3)c3ccccc31)C(C#N)=C(N)O2` (stereo not given), the viability in assay [1] was 94% (inactive); in assay [2], 90% (inactive); in assay [3] (setting [7]), 92%; in assay [3] (setting [8]), 52.2%. Moreover, the differential viability (reversal) in assay [3] (H69AR cells + 2 uM doxorubicin) was -39.8% (inactive). The inhibition was -4.32% (inactive) in assay [4] and 0.18% (inactive) in assay [5].
For the compound `CO[C@H]1C[C@@H]2CC[C@@H](C)[C@@](O)(O2)C(=O)C(=O)N2CCCC[C@H]2C(=O)O[C@H]([C@H](C)C[C@@H]2CC[C@@H](O)[C@H](OC)C2)CC(=O)[C@H](C)C=C(C)[C@@H](O)[C@@H](OC)C(=O)[C@H](C)C[C@H](C)C=CC=CC=C1C`, the viability was 113% (inactive) in assay [1], 67.1% (inactive) in assay [6], 65.7% in assay [3] (setting [7]) and 67.1% in assay [3] (setting [8]). Also, the differential viability (reversal) in assay [3] (H69AR cells + 2 uM doxorubicin) is 1.46% (inactive). In addition, the inhibition is 93.6% (active) in assay [4] and 82.2% (active) in assay [5].
As for `O=C(Nc1ccc2nn(-c3ccccc3)nc2c1)c1ccc(Br)o1`, the viability in assay [1] was 67.5% (inactive); in assay [6], 9.49% (active); in assay [3] (setting [7]), 9.78%; in assay [3] (setting [8]), 9.49%. Besides, the differential viability (reversal) in assay [3] (H69AR cells + 2 uM doxorubicin) is -0.29% (inactive). Also, the results for the inhibition in assay [4] and in assay [5] were -7.43% (inactive) and -10.3% (inactive), respectively.
In the case of `C(=C\c1ccccc1)/CN1CCN(C(c2ccccc2)c2ccccc2)CC1`, the viability in assay [1] was 90% (inactive); in assay [6], 71% (inactive); in assay [3] (setting [7]) it was 73.7%; in assay [3] (setting [8]) it was 71%. The differential viability (reversal) in assay [3] (H69AR cells + 2 uM doxorubicin) was -2.73% (inactive). The inhibition in assay [4] was 1.43% (inactive); in assay [5], -3% (inactive).
With `O=C(Nc1ccc2oc(Cc3ccc(Cl)cc3)nc2c1)c1cccnc1`, the viability in assay [1] was 103% (inactive); in assay [6] it was 37.9% (active); in assay [3] (setting [7]), 79.4%; in assay [3] (setting [8]), 37.9%. Besides, the differential viability (reversal) in assay [3] (H69AR cells + 2 uM doxorubicin) is -41.5% (inactive). For the same compound, the inhibition in assay [4] was -1.73% (inactive); in assay [5], -0.55% (inactive).
Take `COc1cc2c(C#N)c(N3CCN(c4ccccc4OC)CC3)nc(N)c2c(N)n1`: the viability in assay [1] was 110% (inactive); in assay [6], 67.8% (inactive); in assay [3] (setting [7]), 63.3%; in assay [3] (setting [8]), 67.8%. For the same compound, the differential viability (reversal) in assay [3] (H69AR cells + 2 uM doxorubicin) is 4.45% (inactive). The values for the inhibition in assay [4] and in assay [5] were -0.26% (inactive) and 5.9% (inactive), respectively.
In the case of `CC(=O)Nc1ccccc1OCC(=O)c1cc(C)n(Cc2cccs2)c1C`, the viability in assay [1] was 92% (inactive); in assay [6], 85.8% (inactive); in assay [3] (setting [7]), 90.2%; in assay [3] (setting [8]), 85.8%. Moreover, the differential viability (reversal) in assay [3] (H69AR cells + 2 uM doxorubicin) was -4.4% (inactive). Besides, the figures for the inhibition in assay [4] and in assay [5] were -3.01% (inactive) and -3.45% (inactive), respectively.
Take `COc1ccc(Cl)cc1C(=O)NCCc1ccc(S(=O)(=O)NC(=O)NC2CCCCC2)cc1`: the viability in assay [1] is 116% (inactive); in assay [6], 93.5% (inactive); in assay [3] (setting [7]) it was 103%; in assay [3] (setting [8]) it was 93.5%. The differential viability (reversal) in assay [3] (H69AR cells + 2 uM doxorubicin) is -9.18% (inactive). Also, the inhibition is 0.26% (inactive) in assay [4] and -1.33% (inactive) in assay [5].
In the case of `CCC(=O)Oc1ccc(C(CC)C(CC)c2ccc(OC(=O)CC)cc2)cc1` (stereo not given), the viability was 112% (inactive) in assay [1], 85.8% (inactive) in assay [6], 102% in assay [3] (setting [7]) and 85.8% in assay [3] (setting [8]). The differential viability (reversal) in assay [3] (H69AR cells + 2 uM doxorubicin) is -16.4% (inactive). The inhibition in assay [4] was -5.32% (inactive); in assay [5], -1.33% (inactive).
Turning to `CCN(CC)S(=O)(=O)c1ccc2[nH]cc(C(=O)NCCC3=CCCCC3)c(=O)c2c1`, the viability in assay [1] is 138% (inactive); in assay [6], 3.36% (active); in assay [3] (setting [7]), 44.3%; in assay [3] (setting [8]), 3.36%. Also, the differential viability (reversal) in assay [3] (H69AR cells + 2 uM doxorubicin) was -40.9% (inactive). Besides, the results for the inhibition in assay [4] and in assay [5] were -6.4% (inactive) and -0.65% (inactive), respectively.
Turning to `Cc1cc(C)c2ccc(N)nc2c1O`, the viability in assay [1] was 87.5% (inactive); in assay [6] it was 21.4% (active); in assay [3] (setting [7]), 28.9%; in assay [3] (setting [8]), 21.4%. For the same compound, the differential viability (reversal) in assay [3] (H69AR cells + 2 uM doxorubicin) was -7.52% (inactive). Moreover, the inhibition is -1.43% (inactive) in assay [4] and -1.48% (inactive) in assay [5].
With `COc1cccc(-c2cc(C(=O)Nc3cc(C)n(Cc4ccc(Cl)cc4)n3)no2)c1`, the viability is 57.5% (inactive) in assay [1], 58.5% in assay [3] (setting [7]) and 52.1% in assay [3] (setting [8]). For the same compound, the differential viability (reversal) in assay [3] (H69AR cells + 2 uM doxorubicin) is -6.4% (inactive). In addition, the inhibition in assay [4] is -6.35% (inactive); in assay [5] it was -7% (inactive).
In the case of `Clc1ccc(C2=Nn3c(nnc3-c3n[nH]c4c3CCC4)SC2)cc1Cl`, the viability in assay [1] was 102% (inactive); in assay [6], 9% (active); in assay [3] (setting [7]) it was 21.1%; in assay [3] (setting [8]) it was 9%. For the same compound, the differential viability (reversal) in assay [3] (H69AR cells + 2 uM doxorubicin) was -12.1% (inactive). Further, the results for the inhibition in assay [4] and in assay [5] were -6.58% (inactive) and 6.77% (inactive), respectively.
In the case of `C[C@]12CC[C@@H]3c4ccc(OC(=O)c5ccccc5)cc4CC[C@H]3[C@@H]1CC[C@@H]2O`, the results for the viability in assay [1], in assay [3] (setting [7]) and in assay [3] (setting [8]) were 78% (inactive), 48% and 39%, respectively. Also, the differential viability (reversal) in assay [3] (H69AR cells + 2 uM doxorubicin) is -9.02% (inactive). For the same compound, the inhibition in assay [4] was 2.73% (inactive); in assay [5], 32% (active).
As to `CCCCn1c(SCc2ccc(Cl)cc2)nc2c1c(=O)[nH]c(=O)n2C`, the viability was 80% (inactive) in assay [1], 76.7% (inactive) in assay [6], 70.7% in assay [3] (setting [7]) and 76.7% in assay [3] (setting [8]). Further, the differential viability (reversal) in assay [3] (H69AR cells + 2 uM doxorubicin) is 6.03% (inactive). The values for the inhibition in assay [4] and in assay [5] were -4% (inactive) and 0.73% (inactive), respectively.
Consider `O=C(CCCN1CCC(O)(c2ccc(Cl)cc2)CC1)c1ccc(F)cc1`, for which the viability in assay [1] was 79% (inactive); in assay [6], 84% (inactive); in assay [3] (setting [7]), 80.9%; in assay [3] (setting [8]), 84%. The differential viability (reversal) in assay [3] (H69AR cells + 2 uM doxorubicin) is 3.11% (inactive). The inhibition in assay [4] was 2.34% (inactive); in assay [5], -3.17% (inactive).
Consider `C(=C\c1ccccc1)/CSc1nnc(-c2ccccn2)n1Cc1ccco1`, for which the viability in assay [1] is 84% (inactive); in assay [6] it was 21.4% (active); in assay [3] (setting [7]), 68.2%; in assay [3] (setting [8]), 21.4%. Further, in assay [3] (H69AR cells + 2 uM doxorubicin), the differential viability (reversal) is -46.8% (inactive). For the same compound, the values for the inhibition in assay [4] and in assay [5] were -6.53% (inactive) and -0.16% (inactive), respectively.
Turning to `O=C(O)c1cc(O)c2c(c1)C(=O)c1cccc(O)c1C2=O`, the viability in assay [1] was 87% (inactive); in assay [6] it was 76.9% (inactive); in assay [3] (setting [7]) it was 91.4%; in assay [3] (setting [8]), 76.9%. Moreover, in assay [3] (H69AR cells + 2 uM doxorubicin), the differential viability (reversal) is -14.5% (inactive). Also, the inhibition was -4.42% (inactive) in assay [4] and 1.83% (inactive) in assay [5].
Regarding `N#Cc1ccccc1Cn1c(=O)n(Cc2ccc(C(=O)NCc3ccco3)cc2)c(=O)c2ccccc21`, the viability in assay [1] is 73% (inactive); in assay [6] it was 11% (active); in assay [3] (setting [7]) it was 19.4%; in assay [3] (setting [8]), 11%. The differential viability (reversal) in assay [3] (H69AR cells + 2 uM doxorubicin) was -8.33% (inactive). The figures for the inhibition in assay [4] and in assay [5] were -1.82% (inactive) and -7.21% (inactive), respectively.
Turning to `Oc1cccc(Nc2nc(NCC3CCCO3)c3ccccc3n2)c1` (stereo not given), the viability in assay [1] is 73% (inactive); in assay [6], 22.1% (active); in assay [3] (setting [7]), 41.4%; in assay [3] (setting [8]), 22.1%. Moreover, the differential viability (reversal) in assay [3] (H69AR cells + 2 uM doxorubicin) was -19.3% (inactive). The inhibition in assay [4] was -5% (inactive); in assay [5] it was 3.17% (inactive).
